Measurements: ChEMBL document CHEMBL4346686, “Discovery and biological evaluation of novel androgen receptor antagonist for castration-resistant prostate cancer” (Eur J Med Chem, 2019)
Active and inactive are the calls of the source. The calls are words filed in the database; no cut-off is given here.

Experiments:
[1] = tested on: L02; experiment: Antiproliferative activity against human L02 cells assessed as reduction in cell viability incubated for 6 days by CCK8 assay; type: cell-based; conditions: L02, 144 h
Procedure, shortened: (§1)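 Cells seeded (2×10^4 per well for VCaP, 1–3×10^3 for the others) and compound added after 24 h as a 9-point, 3-fold serial dilution. Exposure 6 days, then CCK-8 for 1–4 h and absorbance at 450 nm. IC50 from curve fit, mean of at least two independent experiments run in duplicate.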

[2] = Antiproliferative activity against human LNCaP-AR cells assessed as reduction in cell viability incubated for 6 days by CCK8 assay; type: functional, cell-based; conditions: 144 h; procedure, shortened: as §1
[3] = tested on: CWR22R; experiment: Antiproliferative activity against human 22Rv1 cells assessed as reduction in cell viability incubated for 6 days by CCK8 assay; type: functional, cell-based; conditions: 22Rv1, 144 h; procedure, shortened: as §1
[4] = tested on: PC-3; experiment: Antiproliferative activity against human PC3 cells assessed as reduction in cell viability incubated for 6 days by CCK8 assay; type: functional, cell-based; conditions: PC-3, 144 h; procedure, shortened: as §1
[5] = tested on: VCaP; experiment: Antiproliferative activity against human VCaP cells assessed as reduction in cell viability incubated for 6 days by CCK8 assay; type: functional, cell-based; conditions: 144 h; procedure, shortened: as §1
[6] = target: T1, Androgen receptor (Homo sapiens) (UniProt P10275); experiment: Antagonist activity at androgen receptor in human VCaP cells assessed as inhibition of R1881-induced PSA mRNA expression at 5 uM after 24 hrs by qRT-PCR analysis; type: cell-based
T1 sequence (whole entry): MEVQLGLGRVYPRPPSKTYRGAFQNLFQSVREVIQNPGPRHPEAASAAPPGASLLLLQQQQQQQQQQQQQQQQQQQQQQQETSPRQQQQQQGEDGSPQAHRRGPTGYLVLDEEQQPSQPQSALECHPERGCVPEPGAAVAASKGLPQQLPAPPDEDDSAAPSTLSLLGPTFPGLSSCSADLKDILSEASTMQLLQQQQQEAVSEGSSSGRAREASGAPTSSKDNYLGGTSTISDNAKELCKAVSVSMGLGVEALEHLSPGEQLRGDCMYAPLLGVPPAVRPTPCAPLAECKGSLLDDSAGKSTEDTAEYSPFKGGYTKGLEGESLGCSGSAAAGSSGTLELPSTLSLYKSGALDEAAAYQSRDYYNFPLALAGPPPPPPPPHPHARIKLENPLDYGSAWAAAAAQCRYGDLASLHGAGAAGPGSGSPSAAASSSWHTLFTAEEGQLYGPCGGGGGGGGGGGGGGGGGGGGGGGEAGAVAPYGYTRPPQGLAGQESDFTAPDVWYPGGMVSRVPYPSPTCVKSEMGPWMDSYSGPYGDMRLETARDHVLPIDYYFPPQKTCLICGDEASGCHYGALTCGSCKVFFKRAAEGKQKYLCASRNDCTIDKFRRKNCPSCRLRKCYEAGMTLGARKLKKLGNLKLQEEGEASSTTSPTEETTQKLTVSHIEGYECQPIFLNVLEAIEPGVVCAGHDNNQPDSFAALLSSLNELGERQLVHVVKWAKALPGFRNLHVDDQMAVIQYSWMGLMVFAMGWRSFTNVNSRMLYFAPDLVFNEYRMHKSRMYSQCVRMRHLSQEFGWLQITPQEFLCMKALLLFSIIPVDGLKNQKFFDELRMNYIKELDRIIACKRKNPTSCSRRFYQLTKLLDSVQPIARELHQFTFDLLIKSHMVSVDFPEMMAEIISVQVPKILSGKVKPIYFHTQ
Procedure, shortened: (§2)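 VCaP cells kept 48 h in DMEM with 5% charcoal-stripped FBS, then treated 24 h with compound plus 0.2 nM R1881. RNA extracted with TRIzol, reverse-transcribed, and PSA or FKBP5 mRNA quantified by qRT-PCR normalized to GAPDH. Expressed relative to DMSO-treated samples; mean ± SD, n = 3, two-tailed t-test.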

[7] = target: T1, Androgen receptor (Homo sapiens); experiment: Antagonist activity at androgen receptor in human VCaP cells assessed as inhibition of R1881-induced FKBP5 mRNA expression at 5 uM after 24 hrs by qRT-PCR analysis; type: cell-based; procedure, shortened: as §2
[8] = target: T2, Steroid 17-alpha-hydroxylase/17,20 lyase (Homo sapiens, UniProt P05093); experiment: Inhibition of C-myc/DDK tagged human CYP17A1 expressed in HEK293T cells assessed as reduction in formation of 17-OHP at 10 uM incubated for 30 mins by LC-MS/MS analysis; type: cell-based; conditions: 0.5 h
T2 sequence (P05093 whole entry): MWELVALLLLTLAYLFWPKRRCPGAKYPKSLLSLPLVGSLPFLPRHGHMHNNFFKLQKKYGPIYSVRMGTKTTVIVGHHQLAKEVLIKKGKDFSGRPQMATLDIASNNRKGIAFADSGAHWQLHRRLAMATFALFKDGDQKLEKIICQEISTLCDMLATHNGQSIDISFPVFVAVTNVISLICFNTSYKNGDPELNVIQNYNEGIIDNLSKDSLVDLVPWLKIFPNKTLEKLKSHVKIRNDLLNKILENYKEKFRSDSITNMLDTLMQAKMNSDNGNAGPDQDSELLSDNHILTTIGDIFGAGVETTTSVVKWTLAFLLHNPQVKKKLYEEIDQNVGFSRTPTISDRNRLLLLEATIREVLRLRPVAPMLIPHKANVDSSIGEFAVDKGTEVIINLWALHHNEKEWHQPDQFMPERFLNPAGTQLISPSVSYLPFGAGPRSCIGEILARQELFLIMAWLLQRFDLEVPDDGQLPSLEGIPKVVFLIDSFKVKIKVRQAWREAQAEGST
Procedure, shortened: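 CYP17A1 activity measured as 17α-hydroxyprogesterone formation in 50 mM Tris pH 7.4, 5 mM MgCl2. Incubation 30 min at 37 °C, quenched with 20% trichloroacetic acid; product quantified by LC-MS/MS. Mean ± SD, n = 2.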

SMILES | IC50 [1] | IC50 [2] | IC50 [3] | IC50 [4] | IC50 [5] | inhibition [6] | inhibition [7] | inhibition at 10 µM [8]
CCN(c1ccc(C#N)c(Cl)c1)c1cc(-c2ccncc2)ccc1C | 1.73 µM | 0.48 µM | 1.03 µM | 3.58 µM | 2.9 µM | – | – | –
CCN(c1ccc(C#N)c(Cl)c1)c1cc(-n2ccnc2)ccc1C | 15 µM | 0.32 µM | > 30 µM | > 30 µM | > 30 µM | – | – | –
CCN(c1cccc(-c2ccccc2)c1)c1ccc(C#N)c(Cl)c1 | – | 1.29 µM | – | – | – | – | – | –
CCN(c1ccc(C#N)c(Cl)c1)c1cc(-c2ccoc2)ccc1C | – | 0.48 µM | > 30 µM | > 30 µM | 4.01 µM | – | – | –
CCN(c1ccncc1)c1cc(-c2c(C)noc2C)ccc1C | – | 2.88 µM | – | – | 2.01 µM | – | – | –
N#Cc1ccc(N2CCc3cc(-c4cnc5ccccc5c4)ccc3C2)cc1C(F)(F)F | – | 0.98 µM | 25.9 µM | 25.1 µM | > 30 µM | – | – | –
CCN(c1ccc(C#N)c(Cl)c1)c1cc(C2=CCCCC2)ccc1C | – | 2.55 µM | – | – | 20 µM | – | – | –
N#Cc1ccc(N2CCCc3c(-c4cccnc4)cccc32)cc1C(F)(F)F | 10.5 µM | 0.12 µM | 12.3 µM | 7.97 µM | 13.5 µM | – | – | –
CCN(c1ccc(C#N)c(Cl)c1)c1cc(-c2cccs2)ccc1C | – | 0.38 µM | 22 µM | > 30 µM | – | – | – | –
CCN(c1ccc(C#N)c(Cl)c1)c1cc(-c2c(C)noc2C)ccc1C | 8.67 µM | 0.19 µM | 2.99 µM | 4.84 µM | 1.2 µM | – | – | –
CCN(c1ccc(C#N)c(Cl)c1)c1cc(-c2ccccc2)ccc1C | > 30 µM | 2.78 µM | > 30 µM | – | > 30 µM | – | – | –
CCN(c1ccc(C#N)c(Cl)c1)c1cc(-c2ccc(F)nc2)ccc1C | – | 0.41 µM | 16.5 µM | > 30 µM | > 30 µM | – | – | –
N#Cc1ccc(N2CCCc3c(-c4ccncc4)cccc32)cc1C(F)(F)F | 6.38 µM | 0.07 µM | 15 µM | 28.7 µM | > 30 µM | – | – | –
CCN(c1ccc(C#N)c(Cl)c1)c1cc(-n2cccn2)ccc1C | – | 0.29 µM | > 30 µM | 15.7 µM | 2.34 µM | – | – | –
Cc1noc(C)c1-c1cccc2c1CCCN2c1ccc(C#N)c(C(F)(F)F)c1 | – | 1.42 µM | – | – | > 30 µM | – | – | –
Cc1ccc(-c2c(C)noc2C)cc1Nc1ccncc1 | – | 3.7 µM | – | – | 1.97 µM | Active | Active | –
CCN(c1ccc(C#N)c(Cl)c1)c1cc(-c2cccnc2)ccc1C | 12.7 µM | 0.33 µM | 2 µM | 11 µM | 1.27 µM | Active | Active | –
CCN(c1ccc(C#N)c(Cl)c1)c1cc(-c2cnc3ccccc3c2)ccc1C | – | 1.98 µM | – | 3.57 µM | 25.3 µM | – | – | –
N#Cc1ccc(N2CCc3cc(-c4cccnc4)ccc32)cc1C(F)(F)F | – | 1.24 µM | – | – | – | – | – | –
CCN(c1ccc(C#N)c(C(F)(F)F)c1)c1cc(-n2ccnc2)ccc1C | – | 0.4 to 0.56 µM | 16.3 µM | > 30 µM | 3.92 to 30 µM | – | – | –

SMILES | IC50 [1] | IC50 [2] | IC50 [3] | IC50 [4] | IC50 [5] | inhibition [6] | inhibition [7] | inhibition at 10 µM [8]
N#Cc1ccc(N2CCc3cc(-c4cncnc4)ccc3C2)cc1C(F)(F)F | – | 1.67 µM | – | – | – | – | – | –
CCN(c1ccc(C#N)c(Cl)c1)c1cc(-c2ccco2)ccc1C | – | 0.49 µM | > 30 µM | > 30 µM | > 30 µM | – | – | –
N#Cc1ccc(N2CCc3cc(-c4cncnc4)ccc32)cc1C(F)(F)F | – | 21 µM | – | – | – | – | – | –
N#Cc1ccc(N2CCc3cc(-c4ccncc4)ccc3C2)cc1C(F)(F)F | – | 0.98 µM | 6.94 µM | – | 3.5 µM | – | – | –
CCN(c1ccc(C#N)c(Cl)c1)c1cc(-n2cnc3ccccc32)ccc1C | – | 0.39 µM | 3.04 µM | 8.16 µM | 8.56 µM | – | – | –
Cc1noc(C)c1-c1cccc(Oc2ccc(C#N)c(C(F)(F)F)c2)c1 | – | 1.67 µM | – | – | – | – | – | –
N#Cc1ccc(N2CCc3cc(-c4cccnc4)ccc3C2)cc1C(F)(F)F | – | 0.76 µM | 4.79 µM | – | 2.53 µM | – | – | –
C[C@]12CC[C@H](O)CC1=CC[C@@H]1[C@@H]2CC[C@]2(C)C(n3cnc4ccccc43)=CC[C@@H]12 [GALETERONE] | – | – | – | – | – | – | – | 50%
CCN(c1ccc(C#N)c(Cl)c1)c1cc(-c2c[nH]nc2C)ccc1C | 5.78 µM | 0.32 µM | 5.38 µM | 9.03 µM | 3.19 µM | – | – | –
N#Cc1ccc(N2CCc3cc(-c4cnc5ccccc5c4)ccc32)cc1C(F)(F)F | – | 11.5 µM | – | – | – | – | – | –
CCN(c1cccc(-c2cncnc2)c1)c1ccc(C#N)c(Cl)c1 | – | 0.36 µM | > 30 µM | > 30 µM | > 30 µM | – | – | –
Cn1nccc1-c1cccc2c1CCCN2c1ccc(C#N)c(C(F)(F)F)c1 | – | 0.24 µM | 10.4 µM | 9.8 µM | > 30 µM | – | – | –
CCN(c1ccc(C#N)c(Cl)c1)c1cc(-c2cncnc2)ccc1C | – | 0.4 µM | > 30 µM | > 30 µM | 3.92 µM | Active | Active | –
CCN(c1ccc(C#N)c(Cl)c1)c1cc(-c2ccnn2C)ccc1C | 6.23 µM | 0.17 µM | 4.33 µM | 7.29 µM | 1.67 µM | Active | Active | –
CCN(c1ccccn1)c1cc(-c2c(C)noc2C)ccc1C | 4.42 µM | 0.63 µM | 5.43 µM | 4.8 µM | 0.87 µM | – | – | –
C[C@]12CC[C@H](O)CC1=CC[C@@H]1[C@@H]2CC[C@]2(C)C(c3cccnc3)=CC[C@@H]12 [ABIRATERONE] | – | – | – | – | – | – | – | 100%
CCN(c1cccc(-n2ccnc2)c1)c1ccc(C#N)c(C(F)(F)F)c1 | – | 0.58 µM | 19 µM | > 30 µM | > 30 µM | – | – | –
CCN(c1cccc(-n2ccnc2)c1)c1ccc(C#N)c(Cl)c1 | 23.2 µM | 0.33 µM | > 30 µM | > 30 µM | > 30 µM | – | – | –
CCN(c1ccc(C#N)c(Cl)c1)c1cc(-c2cn[nH]c2)ccc1C | – | 0.7 µM | > 30 µM | 15.3 µM | – | – | – | –
